Assay results reported in ChEMBL document CHEMBL1156360, “New phenylpropanoid esters of sucrose from Polygonum lapathifolium” (J Nat Prod, 2001).

What was measured:
Format in all cases: cell-based
Raji [1] = test: Inhibition of 12-O-tetradecanoylphorbol-13-acetate-induced EBV-early antigen activation in human Raji cells at 500 molar ratio relative to TPA; design: scale not given: the % may be the effect or the level left; settings: human gammaherpesvirus 4
Method in brief: (§1)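 Raji cells (virus nonproducer, 1×10^6/mL) were cultured 48 h at 37 °C in 1 mL medium with n-butyric acid (4 mmol), TPA inducer (32 pmol = 20 ng in DMSO) and compound in DMSO. Dose is the mol ratio to TPA. EA-positive cells on smears were found by indirect immunofluorescence using NPC patient serum. Triplicate assays; induction is given relative to the butyric acid + TPA control (100%).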

[2] = Cytotoxicity against human Raji cells assessed as cell viability at 500 molar ratio by Trypan blue method; settings: read-out: Activity
Method in brief: (§2)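 Raji cells (1×10^6/mL) given n-butyric acid (4 mmol), TPA (32 pmol = 20 ng per mL, in DMSO) and test compound in DMSO, then held at 37 °C for 48 h. Dose is the mol ratio of compound to TPA. Viability of the treated cells was scored by Trypan Blue staining.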

Raji [3] = test: Inhibition of 12-O-tetradecanoylphorbol-13-acetate-induced EBV-early antigen activation in human Raji cells at 1000 molar ratio relative to TPA; design: scale not given: the % may be the effect or the level left; settings: human gammaherpesvirus 4; method in brief: as §1
[4] = Cytotoxicity against human Raji cells assessed as cell viability at 1000 molar ratio by Trypan blue method; settings: read-out: Activity; method in brief: as §2
[5] = Cytotoxicity against human Raji cells assessed as cell viability at 100 molar ratio by Trypan blue method; settings: read-out: Activity; method in brief: as §2
Raji [6] = test: Inhibition of 12-O-tetradecanoylphorbol-13-acetate-induced EBV-early antigen activation in human Raji cells at 100 molar ratio relative to TPA; design: scale not given: the % may be the effect or the level left; settings: human gammaherpesvirus 4; method in brief: as §1
[7] = Cytotoxicity against human Raji cells assessed as cell viability at 10 molar ratio by Trypan blue method; settings: read-out: Activity; method in brief: as §2
Raji [8] = test: Inhibition of 12-O-tetradecanoylphorbol-13-acetate-induced EBV-early antigen activation in human Raji cells at 10 molar ratio relative to TPA; design: scale not given: the % may be the effect or the level left; settings: human gammaherpesvirus 4; method in brief: as §1

Row | SMILES | Activity (Raji [1]) | viability at 500 molar ratio [2] | Activity (Raji [3]) | viability at 1000 molar ratio [4] | viability at 100 molar ratio [5] | Activity (Raji [6]) | viability at 10 molar ratio [7] | Activity (Raji [8])
1 | CC[C@H](CC[C@@H](C)[C@H]1CC[C@H]2[C@@H]3CC=C4C[C@@H](O[C@@H]5O[C@H](CO)[C@@H](O)[C@H](O)[C@H]5O)CC[C@]4(C)[C@H]3CC[C@]12C)C(C)C [SITOGLUSIDE] | 45.7% | > 80% | 14.8% | 60% | > 80% | 73.9% | > 80% | 100%
2 | COC(=O)/C=C/c1ccc(O)cc1 [METHYL P-HYDROXYCINNAMATE] | 42.6% | > 80% | 15.7% | 70% | > 80% | 77.5% | > 80% | 100%
3 | COc1cc(/C=C/C(=O)OC[C@H]2O[C@H](O[C@]3(COC(=O)/C=C/c4ccc(O)c(OC)c4)O[C@H](COC(=O)/C=C/c4ccc(O)cc4)[C@@H](O)[C@@H]3OC(=O)/C=C/c3ccc(O)cc3)[C@H](O)[C@@H](O)[C@@H]2O)ccc1O [LAPATHOSIDE A] | 37.2% | > 80% | 10% | 70% | > 80% | 70.9% | > 80% | 95%
4 | O=C(/C=C/c1ccc(O)cc1)OC[C@H]1O[C@@](COC(=O)/C=C/c2ccc(O)cc2)(O[C@H]2O[C@H](CO)[C@@H](O)[C@H](O)[C@H]2O)[C@@H](OC(=O)/C=C/c2ccc(O)cc2)[C@@H]1O [HYDROPIPEROSIDE] | 39.6% | > 80% | 10.6% | 70% | > 80% | 71.5% | > 80% | 100%
5 | COc1cc(/C=C/C(=O)OC[C@H]2O[C@H](O[C@]3(COC(=O)/C=C/c4ccc(O)cc4)O[C@H](COC(=O)/C=C/c4ccc(O)cc4)[C@@H](O)[C@@H]3OC(=O)/C=C/c3ccc(O)cc3)[C@H](O)[C@@H](O)[C@@H]2O)ccc1O [VANICOSIDE B] | 40.9% | > 80% | 11.8% | 70% | > 80% | 70% | > 80% | 100%
6 | O=C(/C=C/c1ccc(O)cc1)OC[C@H]1O[C@@](CO)(O[C@H]2O[C@H](CO)[C@@H](O)[C@H](O)[C@H]2O)[C@@H](OC(=O)/C=C/c2ccc(O)cc2)[C@@H]1O [LAPATHOSIDE D] | 38.3% | > 80% | 10.5% | 70% | > 80% | 71.4% | > 80% | 100%
7 | Oc1cc(O)c2c(c1)O[C@@H](c1ccc(O)c(O)c1)[C@H](O)C2 [(-)-CATECHIN] | 41.3% | > 80% | 11.3% | 70% | > 80% | 75.8% | > 80% | 100%
8 | CC[C@H](CC[C@@H](C)[C@H]1CC[C@H]2[C@@H]3C(=O)C=C4C[C@@H](O)CC[C@]4(C)[C@H]3CC[C@]12C)C(C)C | 42.8% | > 80% | 11.5% | 60% | > 80% | 71.5% | > 80% | 100%
9 | COc1cc(/C=C/C(=O)OC[C@H]2O[C@@](COC(=O)/C=C/c3ccc(O)c(OC)c3)(O[C@H]3O[C@H](COC(=O)/C=C/c4ccc(O)c(OC)c4)[C@@H](O)[C@H](O)[C@H]3O)[C@@H](OC(=O)/C=C/c3ccc(O)cc3)[C@@H]2O)ccc1O [LAPATHOSIDE B] | 51.6% | > 80% | 26.8% | 60% | > 80% | 77.9% | > 80% | 100%
10 | COc1cc(/C=C/C(=O)OC[C@H]2O[C@H](O[C@]3(CO)O[C@H](COC(=O)/C=C/c4ccc(O)cc4)[C@@H](O)[C@@H]3OC(=O)/C=C/c3ccc(O)cc3)[C@H](O)[C@@H](O)[C@@H]2O)ccc1O [LAPATHOSIDE C] | 59% | > 80% | 33.6% | 70% | > 80% | 83.5% | > 80% | 100%
